# Laboratory results from ChEMBL document CHEMBL3868630, “Synthesis, anti-proliferative activity, SAR study, and preliminary in vivo toxicity study of substituted N,N'-bis(arylmethyl)benzimidazolium salts against a panel of non-small cell lung cancer cell lines” (Bioorg Med Chem, 2017).
# Columns and labels:
# [1] = Growth inhibition of human A549 cells after 48 hrs by SRB assay; type: functional; conditions: A549, 48 h
# [2] = Cytotoxicity against human NCI-H460 cells assessed as decrease in cell viability after 72 hrs by MTT assay; type: functional, cell-based; conditions: NCI-H460, 72 h
# Summary of the method: (§1)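 Cells kept in RPMI 1640 with 10% FBS at 37 °C, 5% CO2, passaged every 2-3 days; seeded at 5,000-7,000 cells/well and left 24 h. Compounds dissolved in 1% DMSO, diluted in fresh medium to 1, 4, 16 and 32 µM, added in sextuplicate; 72 h exposure. MTT added for 3-4 h, medium removed, DMSO added for 15 min at 37 °C, OD read at 540 nm.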
# [3] = Cytotoxicity against human NCI-H1975 cells assessed as decrease in cell viability after 72 hrs by MTT assay; type: functional, cell-based; conditions: NCI-H1975, 72 h; summary of the method: as §1
# [4] = Cytotoxicity against human HCC827 cells assessed as decrease in cell viability after 72 hrs by MTT assay; type: functional, cell-based; conditions: HCC827, 72 h; summary of the method: as §1
# [5] = Cytotoxicity against human A549 cells assessed as decrease in cell viability after 72 hrs by MTT assay; type: functional, cell-based; conditions: A549, 72 h; summary of the method: as §1
# [6] = Cytotoxicity against human NCI-H226 cells assessed as cell growth at 10 uM after 48 hrs by SRB assay relative to control; type: functional; conditions: NCI-H226, 48 h, read-out: Activity
# [7] = Cytotoxicity against human HOP92 cells assessed as cell growth at 10 uM after 48 hrs by SRB assay relative to control; type: functional; conditions: HOP-92, 48 h, read-out: Activity
# [8] = Cytotoxicity against human A549 cells assessed as cell growth at 10 uM after 48 hrs by SRB assay relative to control; type: functional; conditions: A549, 48 h, read-out: Activity
# [9] = Cytotoxicity against human EKVX cells assessed as cell growth at 10 uM after 48 hrs by SRB assay relative to control; type: functional; conditions: read-out: Activity
# [10] = Cytotoxicity against human HOP62 cells assessed as cell growth at 10 uM after 48 hrs by SRB assay relative to control; type: functional; conditions: HOP-62, 48 h, read-out: Activity
# [11] = Cytotoxicity against human NCI-H23 cells assessed as cell growth at 10 uM after 48 hrs by SRB assay relative to control; type: functional; conditions: NCI-H23, 48 h, read-out: Activity
# [12] = Cytotoxicity against human NCI-H322M cells assessed as cell growth at 10 uM after 48 hrs by SRB assay relative to control; type: functional; conditions: read-out: Activity
# [13] = Cytotoxicity against human NCI-H460 cells assessed as cell growth at 10 uM after 48 hrs by SRB assay relative to control; type: functional; conditions: NCI-H460, 48 h, read-out: Activity
# [14] = Cytotoxicity against human NCI-H522 cells assessed as cell growth at 10 uM after 48 hrs by SRB assay relative to control; type: functional; conditions: NCI-H522, 48 h, read-out: Activity
# [15] = Growth inhibition of human EKVX cells after 48 hrs by SRB assay; type: functional
# [16] = Growth inhibition of human HOP62 cells after 48 hrs by SRB assay; type: functional; conditions: HOP-62, 48 h
# [17] = Growth inhibition of human HOP92 cells after 48 hrs by SRB assay; type: functional; conditions: HOP-92, 48 h
# [18] = Growth inhibition of human NCI-H226 cells after 48 hrs by SRB assay; type: functional; conditions: NCI-H226, 48 h
# [19] = Growth inhibition of human NCI-H23 cells after 48 hrs by SRB assay; type: functional; conditions: NCI-H23, 48 h
# [20] = Growth inhibition of human NCI-H322M cells after 48 hrs by SRB assay; type: functional
# [21] = Growth inhibition of human NCI-H460 cells after 48 hrs by SRB assay; type: functional; conditions: NCI-H460, 48 h
# [22] = Growth inhibition of human NCI-H522 cells after 48 hrs by SRB assay; type: functional; conditions: NCI-H522, 48 h
# [23] = Aqueous solubility of the compound; type: physicochemical
# Mus musculus [24] = assay: Toxicity in C57BL/6 mouse assessed as weight loss at 20 mg/kg, ip measured on day 2; type: organism-based; conditions: in vivo
# Summary of the method: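 Male C57BL/6 mice, 8 weeks old, 3 per cage, 12 h light/dark, food and water ad libitum, acclimated 5 days. Single IP dose on day 0 of 100 µL of 4 mg/mL in 20% 2-HPβCD in sterile PBS (~20 mg/kg assuming 20 g mice). Vehicle controls got 100 µL 20% 2-HPβCD/PBS IP on days 0, 7, 14, 21, 25. Weighed and monitored daily.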
# Mus musculus [25] = assay: Toxicity in C57BL/6 mouse assessed as increase in body mass at 20 mg/kg, ip measured after 16 days; type: organism-based; conditions: in vivo, 384 h
# Summary of the method: (§2)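 Male C57BL/6 mice, eight weeks old, housed three per cage on a 12 h light/dark cycle with food and water ad libitum, acclimated 5 days. Single IP injection on day 0 of 100 µL of a 4 mg/mL solution (0.4 mg, ~20 mg/kg assuming 20 g mice) in 20% 2-HPβCD sterile PBS. Vehicle controls were injected on days 0, 7, 14, 21 and 25. Mice were monitored and weighed daily.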
# [26] = Toxicity in C57BL/6 mouse assessed as mouse survival rate at 20 mg/kg, ip measured after 16 days; type: organism-based; conditions: in vivo; summary of the method: as §2
# [27] = read-out: LC50 (the source's name)
smiles,measurement,setting,value
CCCCc1n(Cc2ccc3ccccc3c2)c2ccccc2[n+]1Cc1ccc2ccccc2c1.[Br-],GI50,[1],1040 nM
same,TGI,[1],2420 nM
same,IC50,[2],2000 nM
same,IC50,[3],< 1000 nM
same,IC50,[4],2000 nM
same,IC50,[5],2000 nM
same,growth at 10 µM,[6],-72.7%
same,growth at 10 µM,[7],-70.7%
same,growth at 10 µM,[8],-72.3%
same,growth at 10 µM,[9],-84.6%
same,growth at 10 µM,[10],-76.8%
same,growth at 10 µM,[11],-83.9%
same,growth at 10 µM,[12],-82.2%
same,growth at 10 µM,[13],-81.1%
same,growth at 10 µM,[14],-77.2%
same,GI50,[15],1170 nM
same,GI50,[16],1050 nM
same,TGI,[16],2550 nM
same,GI50,[17],298 nM
same,TGI,[17],1350 nM
same,GI50,[18],1080 nM
same,GI50,[19],371 nM
same,TGI,[19],1700 nM
same,GI50,[20],1220 nM
same,TGI,[20],2570 nM
same,GI50,[21],436 nM
same,GI50,[22],289 nM
same,TGI,[22],1350 nM
same,solubility,[23],< 500 µg/mL
[Br-].c1ccc2cc(Cn3c[n+](Cc4ccc5ccccc5c4)c4ccccc43)ccc2c1,GI50,[1],1870 nM
same,LC50,[1],8010 nM
same,TGI,[1],3880 nM
same,IC50,[2],3000 nM
same,IC50,[3],3000 nM
same,IC50,[4],3000 nM
same,IC50,[5],5000 nM
same,growth at 10 µM,[6],19.6%
same,growth at 10 µM,[7],-27.6%
same,growth at 10 µM,[8],30.9%
same,growth at 10 µM,[9],13.9%
same,growth at 10 µM,[10],3.98%
same,growth at 10 µM,[11],-0.74%
same,growth at 10 µM,[12],34.6%
same,growth at 10 µM,[13],-34.2%
same,growth at 10 µM,[14],-28.8%
same,GI50,[15],1470 nM
same,TGI,[15],2950 nM
same,GI50,[16],1540 nM
same,TGI,[16],2980 nM
same,GI50,[17],192 nM
same,LC50,[17],4930 nM
same,TGI,[17],1570 nM
same,GI50,[18],1460 nM
same,TGI,[18],3250 nM
same,GI50,[19],1050 nM
same,TGI,[19],2510 nM
same,GI50,[20],1490 nM
same,TGI,[20],2890 nM
same,GI50,[21],1350 nM
same,TGI,[21],2910 nM
same,GI50,[22],1250 nM
same,TGI,[22],2820 nM
same,solubility,[23],< 500 µg/mL
COCCOCCOCc1n(Cc2ccc3ccccc3n2)c2ccccc2[n+]1Cc1ccc2ccccc2c1.[Br-],GI50,[1],748 nM
same,LC50,[1],37100 nM
same,TGI,[1],10600 nM
same,IC50,[2],3000 nM
same,IC50,[3],< 1000 nM
same,IC50,[4],6000 nM
same,IC50,[5],3000 nM
same,growth at 10 µM,[6],28.1%
same,growth at 10 µM,[7],-18.2%
same,growth at 10 µM,[8],22.5%
same,growth at 10 µM,[9],31%
same,growth at 10 µM,[10],11.7%
same,growth at 10 µM,[11],1.03%
same,growth at 10 µM,[12],26.8%
same,growth at 10 µM,[13],7.94%
same,growth at 10 µM,[14],0.79%
same,GI50,[15],1270 nM
same,LC50,[15],50900 nM
same,TGI,[15],10800 nM
same,GI50,[16],468 nM
same,TGI,[16],2520 nM
same,CC50,[16]; [27],9530 nM
same,GI50,[17],207 nM
same,LC50,[17],5220 nM
same,TGI,[17],718 nM
same,GI50,[18],874 nM
same,LC50,[18],45200 nM
same,TGI,[18],4830 nM
same,GI50,[19],386 nM
same,LC50,[19],53500 nM
same,TGI,[19],10300 nM
same,GI50,[20],1080 nM
same,TGI,[20],7090 nM
same,CC50,[20]; [27],28600 nM
same,GI50,[21],424 nM
same,LC50,[21],5700 nM
same,TGI,[21],1560 nM
same,GI50,[22],248 nM
same,TGI,[22],936 nM
same,CC50,[22]; [27],4590 nM
same,Activity,Mus musculus [24],Toxic
same,Activity,Mus musculus [25],6%
same,survival at 384 h,[26],33%
same,solubility,[23],1900 µg/mL
CCCc1n(Cc2ccc3ccccc3c2)c2ccccc2[n+]1Cc1ccc2ccccc2c1.[Br-],GI50,[1],619 nM
same,LC50,[1],5090 nM
same,TGI,[1],2040 nM
same,IC50,[2],2000 nM
same,IC50,[3],< 1000 nM
same,IC50,[4],< 1000 nM
same,IC50,[5],2000 nM
same,growth at 10 µM,[6],-4.44%
same,growth at 10 µM,[7],-48.1%
same,growth at 10 µM,[8],-19.4%
same,growth at 10 µM,[9],-4.84%
same,growth at 10 µM,[10],-55.4%
same,growth at 10 µM,[11],-12.9%
same,growth at 10 µM,[12],4.72%
same,growth at 10 µM,[13],-76.1%
same,growth at 10 µM,[14],-60.1%
same,GI50,[15],653 nM
same,TGI,[15],2330 nM
same,GI50,[16],537 nM
same,TGI,[16],2030 nM
same,GI50,[17],192 nM
same,TGI,[17],911 nM
same,GI50,[18],373 nM
same,TGI,[18],1800 nM
same,GI50,[19],354 nM
same,TGI,[19],1600 nM
same,GI50,[20],1040 nM
same,TGI,[20],2310 nM
same,GI50,[21],337 nM
same,TGI,[21],1360 nM
same,GI50,[22],300 nM
same,TGI,[22],1050 nM
same,solubility,[23],< 500 µg/mL
COC(=O)c1ccc2c(c1)n(Cc1ccc3ccccc3c1)c[n+]2Cc1ccc2ccccc2c1.[Br-],IC50,[2],9000 nM
same,IC50,[3],7000 nM
same,IC50,[4],12000 nM
same,IC50,[5],16000 nM
same,growth at 10 µM,[6],61.3%
same,growth at 10 µM,[7],-10.7%
same,growth at 10 µM,[8],75%
same,growth at 10 µM,[9],71%
same,growth at 10 µM,[10],63.8%
same,growth at 10 µM,[11],34.6%
same,growth at 10 µM,[12],57.2%
same,growth at 10 µM,[13],28.6%
same,growth at 10 µM,[14],26.3%
same,solubility,[23],< 500 µg/mL
CCCCCCCc1n(Cc2ccc3ccccc3c2)c2ccccc2[n+]1Cc1ccc2ccccc2c1.[Br-],IC50,[2],< 1000 nM
same,IC50,[3],< 1000 nM
same,IC50,[4],< 1000 nM
same,IC50,[5],< 1000 nM
same,growth at 10 µM,[6],-70.8%
same,growth at 10 µM,[7],-84.4%
same,growth at 10 µM,[8],-77.5%
same,growth at 10 µM,[9],-73.5%
same,growth at 10 µM,[10],-70.6%
same,growth at 10 µM,[11],-76.9%
same,growth at 10 µM,[12],-86%
same,growth at 10 µM,[13],-73%
same,growth at 10 µM,[14],-81.1%
same,solubility,[23],< 500 µg/mL
